Results as given in ChEMBL document CHEMBL1158180, “Synthesis and antimicrobial activity of some new heterocycles incorporating antipyrine moiety” (2008).

Tests used:
Conditions in all cases: read-out: IZ
[1] = system: Bacillus thuringiensis; experiment: Antimicrobial activity Bacillus thuringiensis at 0.15 mg/mL after 24 hrs by agar diffusion technique; format: functional
Procedure, shortened: (§1)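 Agar diffusion on nutrient agar. Test solutions were 0.15 mg/mL in DMSO, and DMSO alone was the blank. Plates were seeded with the bacterial culture and incubated 24 h at 30 °C. The read-out was the diameter of the inhibition zone in mm.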

[2] = system: Fusarium oxysporum; experiment: Antimicrobial activity Fusarium oxysporum at 0.15 mg/mL after 72 hrs by agar diffusion technique
[3] = system: Klebsiella pneumoniae; experiment: Antimicrobial activity Klebsiella pneumoniae at 0.15 mg/mL after 24 hrs by agar diffusion technique; format: functional; procedure, shortened: as §1
[4] = system: Botrytis fabae; experiment: Antimicrobial activity Botrytis fabae at 0.15 mg/mL after 72 hrs by agar diffusion technique
[5] = system: Klebsiella pneumoniae; experiment: Antimicrobial activity Klebsiella pneumoniae at 25 ug/mL after 24 hrs by agar diffusion technique; format: functional
[6] = system: Bacillus thuringiensis; experiment: Antimicrobial activity Bacillus thuringiensis at 25 ug/mL after 24 hrs by agar diffusion technique; format: functional
[7] = system: Botrytis fabae; experiment: Antimicrobial activity Botrytis fabae at 25 ug/mL after 72 hrs by agar diffusion technique
[8] = system: Fusarium oxysporum; experiment: Antimicrobial activity Fusarium oxysporum at 25 ug/mL after 72 hrs by agar diffusion technique

Question: Which results are given for `Cc1cc(C)c2c(n1)[nH]n1c(=N)c(C(=O)Nc3c(C)n(C)n(-c4ccccc4)c3=O)nnc21`?
Answer: zone of inhibition at 150 µg/mL [1]: 13 mm; zone of inhibition at 150 µg/mL [2]: 14 mm; zone of inhibition at 150 µg/mL [3]: 14 mm; zone of inhibition at 150 µg/mL [4]: 13 mm

Question: `Cc1cc(O)n2nc(Nc3ccccc3)c(C(=O)Nc3c(C)n(C)n(-c4ccccc4)c3=O)c2n1` was tested. Which zone of inhibition at 150 µg/mL [1] did it give?
Answer: 20 mm

Question: What about the zone of inhibition at 150 µg/mL [2] of the same molecule?
Answer: 25 mm

Question: What about the zone of inhibition at 150 µg/mL [3] of the same molecule?
Answer: 24 mm

Question: And the zone of inhibition at 150 µg/mL [4]?
Answer: 27 mm

Question: What does the source list for `Cc1c(NC(=O)c2sc(=S)n(-c3ccccc3)c2N)c(=O)n(-c2ccccc2)n1C`?
Answer: zone of inhibition at 150 µg/mL [1]: 12 mm; zone of inhibition at 150 µg/mL [2]: 13 mm; zone of inhibition at 150 µg/mL [3]: 12 mm; zone of inhibition at 150 µg/mL [4]: 13 mm

Question: Which results are given for `Cc1cc(C)n(-c2c(C)n(C)n(-c3ccccc3)c2=O)c(=O)c1C#N`?
Answer: zone of inhibition at 150 µg/mL [1]: 10 mm; zone of inhibition at 150 µg/mL [2]: 12 mm; zone of inhibition at 150 µg/mL [3]: 13 mm; zone of inhibition at 150 µg/mL [4]: 12 mm

Question: What does the source list for `Cc1c(-n2nnc3[nH]nc(Nc4ccccc4)c3c2=O)c(=O)n(-c2ccccc2)n1C`?
Answer: zone of inhibition at 150 µg/mL [1]: 22 mm; zone of inhibition at 150 µg/mL [2]: 22 mm; zone of inhibition at 150 µg/mL [3]: 22 mm; zone of inhibition at 150 µg/mL [4]: 26 mm

Question: Which results are given for `O=C(N[C@H](CO)[C@H](O)c1ccc([N+](=O)[O-])cc1)C(Cl)Cl` [CHLORAMPHENICOL]?
Answer: zone of inhibition at 25 µg/mL [5]: 20 mm; zone of inhibition at 25 µg/mL [6]: 23 mm; zone of inhibition at 25 µg/mL [7]: 16 mm; zone of inhibition at 25 µg/mL [8]: 15 mm

Question: Which results are given for `Cc1cc(C)c2c(N/N=C(\C#N)C(=O)Nc3c(C)n(C)n(-c4ccccc4)c3=O)n[nH]c2n1`?
Answer: zone of inhibition at 150 µg/mL [1]: 16 mm; zone of inhibition at 150 µg/mL [2]: 16 mm; zone of inhibition at 150 µg/mL [3]: 19 mm; zone of inhibition at 150 µg/mL [4]: 16 mm

Question: Which results are given for `OC(Cn1cncn1)(Cn1cncn1)c1ccc(F)cc1F` [FLUCONAZOLE]?
Answer: zone of inhibition at 25 µg/mL [7]: 22 mm; zone of inhibition at 25 µg/mL [8]: 16 mm

Question: How did the zone of inhibition at 150 µg/mL [1] turn out when `Cc1c(NC(=O)c2c(Nc3ccccc3)n[nH]c2N)c(=O)n(-c2ccccc2)n1C` was run?
Answer: 15 mm

Question: And the zone of inhibition at 150 µg/mL [2]?
Answer: 12 mm

Question: And the zone of inhibition at 150 µg/mL [3]?
Answer: 12 mm

Question: What about the zone of inhibition at 150 µg/mL [4] of the same molecule?
Answer: 16 mm

Question: How did the zone of inhibition at 150 µg/mL [1] turn out when `Cc1c(-n2cnc3[nH]nc(Nc4ccccc4)c3c2=O)c(=O)n(-c2ccccc2)n1C` was run?
Answer: 28 mm

Question: And the zone of inhibition at 150 µg/mL [2]?
Answer: 25 mm

Question: And the zone of inhibition at 150 µg/mL [3]?
Answer: 29 mm

Question: What about the zone of inhibition at 150 µg/mL [4] of the same molecule?
Answer: 27 mm

Question: What does the source list for `Cc1c(NC(=O)CC#N)c(=O)n(-c2ccccc2)n1C`?
Answer: zone of inhibition at 150 µg/mL [1]: 12 mm; zone of inhibition at 150 µg/mL [2]: 12 mm; zone of inhibition at 150 µg/mL [3]: 13 mm; zone of inhibition at 150 µg/mL [4]: 10 mm

Question: Which results are given for `Cc1c(NC(=O)c2c(Nc3ccccc3)n[nH]c2/N=C\N(C)C)c(=O)n(-c2ccccc2)n1C`?
Answer: zone of inhibition at 150 µg/mL [1]: 27 mm; zone of inhibition at 150 µg/mL [2]: 21 mm; zone of inhibition at 150 µg/mL [3]: 24 mm; zone of inhibition at 150 µg/mL [4]: 25 mm

Question: Which results are given for `Cc1cc(C)n2nc(Nc3ccccc3)c(C(=O)Nc3c(C)n(C)n(-c4ccccc4)c3=O)c2n1`?
Answer: zone of inhibition at 150 µg/mL [1]: 21 mm; zone of inhibition at 150 µg/mL [2]: 25 mm; zone of inhibition at 150 µg/mL [3]: 28 mm; zone of inhibition at 150 µg/mL [4]: 24 mm

Question: How did the zone of inhibition at 150 µg/mL [1] turn out when `Cc1c(NC(=O)c2cc3ccccc3oc2=N)c(=O)n(-c2ccccc2)n1C` was run?
Answer: 24 mm

Question: What about the zone of inhibition at 150 µg/mL [2] of the same molecule?
Answer: 18 mm

Question: And the zone of inhibition at 150 µg/mL [3]?
Answer: 22 mm

Question: And the zone of inhibition at 150 µg/mL [4]?
Answer: 18 mm

Question: What does the source list for `CC1(C)S[C@@H]2[C@H](NC(=O)[C@H](N)c3ccccc3)C(=O)N2[C@H]1C(=O)O` [AMPICILLIN]?
Answer: zone of inhibition at 25 µg/mL [5]: 19 mm; zone of inhibition at 25 µg/mL [6]: 18 mm; zone of inhibition at 25 µg/mL [7]: 17 mm; zone of inhibition at 25 µg/mL [8]: 15 mm
